Source: ChEMBL document CHEMBL4308829, “Design and Synthesis of Novel Positive Allosteric Modulators of α7 Nicotinic Acetylcholine Receptors with the Ability To Rescue Auditory Gating Deficit in Mice” (J Med Chem, 2018)
The source made the active and inactive calls. The rule behind the calls is not given here.

Tests used:
[1] = biological target: T1, Neuronal acetylcholine receptor subunit alpha-7 (Homo sapiens, UniProt P36544); assay: (§1) Positive allosteric modulation of human alpha7 nAChR expressed in Xenopus laevis oocytes assessed as increase in acetylcholine-induced channel current at 10 uM at -90 mV holding potential preincubated for 2 mins followed by co-application with acetylcholine for 10 secs by two-electrode voltage clamp method relative to control; assay type: cell-based
T1 sequence (P36544 whole entry): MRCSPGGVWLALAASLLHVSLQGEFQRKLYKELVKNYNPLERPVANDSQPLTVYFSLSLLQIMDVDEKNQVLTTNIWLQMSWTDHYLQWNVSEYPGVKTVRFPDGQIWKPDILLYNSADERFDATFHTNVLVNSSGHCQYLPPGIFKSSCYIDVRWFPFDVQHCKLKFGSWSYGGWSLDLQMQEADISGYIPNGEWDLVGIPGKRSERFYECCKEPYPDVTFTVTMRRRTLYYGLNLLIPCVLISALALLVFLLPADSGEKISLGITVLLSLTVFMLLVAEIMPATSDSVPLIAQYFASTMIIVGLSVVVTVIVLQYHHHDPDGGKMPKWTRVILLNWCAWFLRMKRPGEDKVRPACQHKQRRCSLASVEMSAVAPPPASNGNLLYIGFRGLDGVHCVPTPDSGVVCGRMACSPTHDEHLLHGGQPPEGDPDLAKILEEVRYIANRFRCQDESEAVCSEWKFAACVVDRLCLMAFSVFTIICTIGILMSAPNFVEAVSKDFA

Mus musculus [2] = assay: (§2) Anti-schizophrenic activity in C57BL/6J mouse assessed as protection against MK-801-induced auditory gating deficit by measuring prepulse inhibition impairment at 0.3 mg/kg, ip at 8 to 16 dB prepulse intensity (reference value: 11%); assay type: functional; design: scale not given: the % may be the effect or the level left
Mus musculus [3] = assay: as §2, with “1” for “0.3”, “intensity pretreated for 30 mins followed by MK-801 treatment and measured after 30 mins” for “intensity”, “8.7%)” for “11%)”; assay type: functional; design: scale not given: the % may be the effect or the level left
[4] = biological target: T1, Neuronal acetylcholine receptor subunit alpha-7; assay: Induction of desensitization of human alpha7 nAChR expressed in Xenopus laevis oocytes assessed as acetylcholine-induced channel desensitization time constant at 10 uM at -90 mV holding potential by two-electrode voltage clamp method (reference value: 5.56 +/- 1.27); assay type: cell-based
[5] = AUClast in rat at 3 mg/kg, iv by LC-MS/MS analysis; assay type: ADME, organism-based; design: dose 3 mg/kg, time 0 - last, route intravenous; conditions: in vivo
In short: (§3)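 Rat plasma stored at -20 °C, spiked with internal standard, protein-precipitated with methanol, centrifuged and filtered before LC-MS/MS. C18 column at 40 °C, acetonitrile/0.1% formic acid (80:20) isocratic at 0.5 mL/min. Positive ESI with MRM m/z 400.0->129.9. Parameters taken per rat by non-compartmental analysis, n = 3.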

[6] = Drug uptake in C57BL/6J mouse brain at 1 mg/kg, ip after 8 hrs by LC-MS/MS analysis; assay type: ADME, organism-based; conditions: read-out: Drug uptake
In short: (§4)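 C57BL/6J mice given 1 mg/kg i.p. from a 0.4 mg/mL solution in 10% DMSO/50% PEG400/40% SBECD. Plasma and brain taken at 0.5, 2 and 8 h. Samples mixed with internal standard in methanol/acetonitrile (1:1), centrifuged and diluted 10x in methanol:water with 0.1% FA, then measured by HPLC-MS-MS. n = 3; ratio is brain over plasma concentration.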

[7] = Tmax in rat at 60 mg/kg, po by LC-MS/MS analysis; assay type: ADME, organism-based; conditions: in vivo; in short: as §3
[8] = Ratio of drug level in C57BL/6J mouse brain to plasma at 1 mg/kg, ip after 8 hrs by LC-MS/MS analysis; assay type: ADME, organism-based; conditions: read-out: BPR; in short: as §4
[9] = MRT in rat at 3 mg/kg, iv by LC-MS/MS analysis; assay type: ADME, organism-based; conditions: in vivo; in short: as §3
[10] = Drug uptake in C57BL/6J mouse brain at 1 mg/kg, ip after 2 hrs by LC-MS/MS analysis; assay type: ADME, organism-based; conditions: read-out: Drug uptake; in short: as §4
[11] = biological target: Neuronal acetylcholine receptor; alpha3/beta4 (Rattus norvegicus) (UniProt P04757+P12392); assay: Positive allosteric modulation of rat alpha3beta4 nAChR expressed in Xenopus laevis oocytes assessed as increase in acetylcholine-induced channel current at 10 uM at -90 mV holding potential by two-electrode voltage clamp method; assay type: cell-based
In short: (§5)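 Rat α3β4 or α4β2 subunit cRNAs (~2 ng total, 1:1) injected into oocytes, which were kept at 16 °C in ND96. Two-electrode voltage clamp at -90 mV, 24-72 h post-injection, in Ringer's containing atropine at room temperature.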

[12] = Apparent volume of distribution during terminal phase in rat at 60 mg/kg, po by LC-MS/MS analysis; assay type: ADME, organism-based; conditions: in vivo; in short: as §3
[13] = Plasma concentration in C57BL/6J mouse at 1 mg/kg, ip after 0.5 hrs by LC-MS/MS analysis; assay type: ADME, organism-based; in short: as §4
[14] = biological target: Neuronal acetylcholine receptor; alpha4/beta2 (Rattus norvegicus) (UniProt P09483+P12390); assay: Positive allosteric modulation of rat alpha4beta2 nAChR expressed in Xenopus laevis oocytes assessed as increase in acetylcholine-induced channel current at 10 uM at -90 mV holding potential by two-electrode voltage clamp method; assay type: cell-based; in short: as §5
[15] = biological target: T1, Neuronal acetylcholine receptor subunit alpha-7; assay: as §1, with “by” for “by co-application with”, “addition in presence of alpha7 nAChR antagonist MLA” for “for 10 secs”; assay type: cell-based
[16] = Apparent volume of distribution in rat at 3 mg/kg, iv by LC-MS/MS analysis; assay type: ADME, organism-based; conditions: in vivo; in short: as §3
Mus musculus [17] = assay: Anti-schizophrenic activity in C57BL/6J mouse assessed as protection against MK-801-induced auditory gating deficit by measuring prepulse inhibition impairment at 0.1 mg/kg, ip at 8 to 16 dB prepulse intensity (reference value: 11%); assay type: functional; design: scale not given: the % may be the effect or the level left
[18] = Half life in rat at 3 mg/kg, iv by LC-MS/MS analysis; assay type: ADME, organism-based; conditions: in vivo; in short: as §3
Mus musculus [19] = assay: Anti-schizophrenic activity in ip dosed C57BL/6J mouse assessed as protection against MK-801-induced auditory gating deficit by measuring reduction in prepulse inhibition impairment at 8 to 16 dB prepulse intensity; assay type: functional, organism-based
[20] = Ratio of drug level in C57BL/6J mouse brain to plasma at 1 mg/kg, ip after 2 hrs by LC-MS/MS analysis; assay type: ADME, organism-based; conditions: read-out: BPR; in short: as §4
[21] = Ratio of drug level in C57BL/6J mouse brain to plasma at 1 mg/kg, ip after 0.5 hrs by LC-MS/MS analysis; assay type: ADME, organism-based; conditions: read-out: BPR; in short: as §4
[22] = Drug uptake in C57BL/6J mouse brain at 1 mg/kg, ip after 0.5 hrs by LC-MS/MS analysis; assay type: ADME, organism-based; conditions: read-out: Drug uptake; in short: as §4
[23] = Apparent clearance in rat at 60 mg/kg, po by LC-MS/MS analysis; assay type: ADME, organism-based; conditions: in vivo; in short: as §3
[24] = biological target: Glutamate NMDA receptor; Grin1/Grin2b (Rattus norvegicus) (UniProt P35439+Q00960); assay: Positive allosteric modulation of rat GluN1/GluN2B receptor expressed in Xenopus laevis oocytes assessed as increase in glycine/glutamate-induced channel current 10 uM by two-electrode voltage clamp method; assay type: cell-based
[25] = biological target: GABA-A receptor; anion channel (Homo sapiens) (UniProt P14867+P47870+P18507+P28472+P48169+Q99928+Q9UN88+P34903+O00591+O14764+Q8N1C3+P18505+P78334+P47869+P31644+Q16445); assay: Positive allosteric modulation of human GABA-A receptor expressed in Xenopus laevis oocytes assessed as increase in GABA-induced channel current 10 uM by two-electrode voltage clamp method; assay type: cell-based
Mus musculus [26] = assay: Anti-schizophrenic activity in C57BL/6J mouse assessed as protection against MK-801-induced auditory gating deficit by measuring prepulse inhibition impairment at 1 mg/kg, ip at 8 to 16 dB prepulse intensity (reference value: 11%); assay type: functional; design: scale not given: the % may be the effect or the level left
[27] = Plasma concentration in C57BL/6J mouse at 1 mg/kg, ip after 8 hrs by LC-MS/MS analysis; assay type: ADME, organism-based; in short: as §4
[28] = Cmax in rat at 60 mg/kg, po by LC-MS/MS analysis; assay type: ADME, organism-based; design: dose 60 mg/kg, route oral; conditions: in vivo; in short: as §3
[29] = AUCinfinity in rat at 3 mg/kg, iv by LC-MS/MS analysis; assay type: ADME, organism-based; design: dose 3 mg/kg, route intravenous, time infinity; conditions: in vivo; in short: as §3
[30] = Oral bioavailability in rat at 60 mg/kg by LC-MS/MS analysis; assay type: ADME, organism-based; conditions: in vivo; in short: as §3

%max [1]: 1630% | AUC(0-t) [5]: 600 ng·h/mL | concentration at 8 h [6]: 3.7 ng/g | Tmax [7]: 1.3 h | Kp at 8 h [8]: 2.3 | MRT [9]: 7 h | concentration at 2 h [10]: 26.3 ng/g | Activity [11]: inactive | Vd/F [12]: 0.6 L/kg | concentration at 0.5 h [13]: 34.3 ng/mL | Activity [14]: inactive | Activity [15]: inactive | Vd [16]: 0.069 L/kg | half-life [18]: 10.8 h | Kp at 2 h [20]: 2.7 | Kp at 0.5 h [21]: 2.5 | concentration at 0.5 h [22]: 84.7 ng/g | CL/F [23]: 1 mL/min/kg | Activity [24]: inactive | Activity [25]: inactive | concentration at 8 h [27]: 0.9 ng/mL | Cmax [28]: 200 ng/mL | AUC(0-inf) [29]: 680 ng·h/mL | bioavailability [30]: 8%
SMILES: Cc1cccc(Cl)c1-n1cnc2nc(SCc3ccccc3)sc2c1=O
Activity (Mus musculus [2]): 26% | Activity (Mus musculus [3]): 30% | Activity [4]: 6.54 | Activity (Mus musculus [17]): 22% | Activity (Mus musculus [19]): Dose-dependent effect | Activity (Mus musculus [26]): 28%
